Results: ChEMBL document CHEMBL1145480, “Horizontal gene transfer of ftsI, encoding penicillin-binding protein 3, in Haemophilus influenzae” (2007)
In brackets after ≈: the same amount, converted by molar mass.

What was measured:
Type in all cases: functional
[1] = system: Haemophilus influenzae; experiment: Antibacterial activity against Haemophilus influenzae Rd by broth microdilution method
Method in brief: (§1)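 MICs were determined by broth dilution following CLSI guidelines (approved standard M7-A7). The agents were rifampin, cefdinir and fosfomycin. Strains were routinely grown on chocolate II agar or in brain heart infusion broth with 2% defibrinated, lysed horse blood plus 15 μg/ml β-NAD+.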

[2] = system: Haemophilus influenzae; experiment: Antibacterial activity against Haemophilus influenzae MSC06651 by broth microdilution method; method in brief: as §1
[3] = system: Haemophilus influenzae; experiment: Antibacterial activity against rifampin-resistant Haemophilus influenzae RdRIF by broth microdilution method; method in brief: as §1
[4] = system: Haemophilus influenzae; experiment: Antibacterial activity against rifampin and cefdinir-resistant Haemophilus influenzae RdRIF/MSC06663 mutant by broth microdilution method; method in brief: as §1
[5] = system: Haemophilus influenzae; experiment: Antibacterial activity against Haemophilus influenzae MSC06647 by broth microdilution method; method in brief: as §1
[6] = system: Haemophilus influenzae; experiment: Antibacterial activity against rifampin and cefdinir-resistant Haemophilus influenzae RdRIF/MSC06651 mutant by broth microdilution method; method in brief: as §1
[7] = system: Haemophilus influenzae; experiment: Antibacterial activity against Haemophilus influenzae MSC06663 by broth microdilution method; method in brief: as §1
[8] = system: Haemophilus influenzae; experiment: Antibacterial activity against rifampin and cefdinir-resistant Haemophilus influenzae RdRIF/MSC06647 mutant by broth microdilution method; method in brief: as §1
[9] = system: Haemophilus influenzae; experiment: Antibacterial activity against Haemophilus influenzae MSC02070 by broth microdilution method; method in brief: as §1
[10] = system: Haemophilus influenzae; experiment: Antibacterial activity against Haemophilus influenzae MSC01869 by broth microdilution method; method in brief: as §1
[11] = system: Haemophilus influenzae; experiment: Antibacterial activity against Haemophilus influenzae MSC02104 by broth microdilution method
[12] = system: Aggregatibacter aphrophilus; experiment: Antibacterial activity against Haemophilus paraphrophilus ATCC 29241 by broth microdilution method
[13] = system: Haemophilus influenzae; experiment: Antibacterial activity against Haemophilus influenzae MSC07169 by broth microdilution method; method in brief: as §1
[14] = system: Haemophilus influenzae; experiment: Antibacterial activity against Haemophilus influenzae MSC01855 by broth microdilution method; method in brief: as §1
[15] = system: Haemophilus influenzae; experiment: Antibacterial activity against Haemophilus influenzae MSC01432 by broth microdilution method; method in brief: as §1
[16] = system: Aggregatibacter segnis; experiment: Antibacterial activity against Haemophilus segnis ATCC 33393 by broth microdilution method
[17] = system: Haemophilus influenzae; experiment: Antibacterial activity against Haemophilus influenzae MSC01363 by broth microdilution method; method in brief: as §1
[18] = system: Haemophilus paraphrohaemolyticus; experiment: Antibacterial activity against Haemophilus paraphrohaemolyticus ATCC 29237 by broth microdilution method
[19] = system: Aggregatibacter aphrophilus; experiment: Antibacterial activity against Haemophilus aphrophilus ATCC 33389 by broth microdilution method
[20] = system: Haemophilus haemolyticus; experiment: Antibacterial activity against Haemophilus haemolyticus ATCC 33390 by broth microdilution method
[21] = system: Haemophilus influenzae; experiment: Antibacterial activity against Haemophilus influenzae MSC02022 by broth microdilution method; method in brief: as §1
[22] = system: Haemophilus parahaemolyticus; experiment: Antibacterial activity against Haemophilus parahaemolyticus ATCC 10014 by broth microdilution method
[23] = system: Haemophilus influenzae; experiment: Antibacterial activity against Haemophilus influenzae MSC07237 by broth microdilution method; method in brief: as §1
[24] = system: Haemophilus influenzae; experiment: Antibacterial activity against Haemophilus influenzae MSC07771 by broth microdilution method; method in brief: as §1
[25] = system: Haemophilus haemolyticus; experiment: Antibacterial activity against Haemophilus haemolyticus MSC07286 by broth microdilution method
[26] = system: Haemophilus parainfluenzae; experiment: Antibacterial activity against Haemophilus parainfluenzae ATCC 33392 by broth microdilution method
[27] = system: Haemophilus influenzae; experiment: Antibacterial activity against Haemophilus influenzae MSC01400 by broth microdilution method; method in brief: as §1
[28] = system: Haemophilus influenzae; experiment: Antibacterial activity against Haemophilus influenzae MSC02149 by broth microdilution method; method in brief: as §1

| Compound | MIC [1] | MIC [2] | MIC [3] | MIC [4] | MIC [5] | MIC [6] | MIC [7] | MIC [8] | MIC [9] | MIC [10] | MIC [11] | MIC [12] | MIC [13] | MIC [14] | MIC [15] | MIC [16] | MIC [17] | MIC [18] | MIC [19] | MIC [20] | further results |
| --- | --- | --- | --- | --- | --- | --- | --- | --- | --- | --- | --- | --- | --- | --- | --- | --- | --- | --- | --- | --- | --- |
| C[C@@H]1O[C@@H]1P(=O)(O)O [FOSFOMYCIN] | 2 µg/mL (≈ 14.5 µM) | 256 µg/mL (≈ 1850 µM) | 2 µg/mL (≈ 14.5 µM) | 2 µg/mL (≈ 14.5 µM) | 0.12 µg/mL (≈ 0.869 µM) | 1 µg/mL (≈ 7.24 µM) | 0.06 µg/mL (≈ 0.435 µM) | 2 µg/mL (≈ 14.5 µM) | – | – | – | – | – | – | – | – | – | – | – | – | – |
| CC1(C)S[C@@H]2[C@H](NC(=O)[C@H](N)c3ccccc3)C(=O)N2[C@H]1C(=O)O [AMPICILLIN] | – | 2 µg/mL (≈ 5.72 µM) | 0.25 µg/mL (≈ 0.715 µM) | – | 2 µg/mL (≈ 5.72 µM) | – | 1 µg/mL (≈ 2.86 µM) | – | 8 µg/mL (≈ 22.9 µM) | > 64 µg/mL | > 64 µg/mL | 0.25 µg/mL (≈ 0.715 µM) | 1 µg/mL (≈ 2.86 µM) | 4 µg/mL (≈ 11.4 µM) | 1 µg/mL (≈ 2.86 µM) | 0.5 µg/mL (≈ 1.43 µM) | 2 µg/mL (≈ 5.72 µM) | 0.25 µg/mL (≈ 0.715 µM) | 0.5 µg/mL (≈ 1.43 µM) | 0.5 µg/mL (≈ 1.43 µM) | MIC [21]: 1 µg/mL (≈ 2.86 µM); MIC [22]: 0.25 µg/mL (≈ 0.715 µM); MIC [23]: 4 µg/mL (≈ 11.4 µM); MIC [24]: 2 µg/mL (≈ 5.72 µM); MIC [25]: 2 µg/mL (≈ 5.72 µM); MIC [26]: 0.5 µg/mL (≈ 1.43 µM); MIC [27]: 8 µg/mL (≈ 22.9 µM); MIC [28]: 8 µg/mL (≈ 22.9 µM) |
| C=CC1=C(C(=O)O)N2C(=O)[C@@H](NC(=O)/C(=N\O)c3csc(N)n3)[C@H]2SC1 [CEFDINIR] | 0.25 µg/mL (≈ 0.632 µM) | 8 µg/mL (≈ 20.2 µM) | 0.25 µg/mL (≈ 0.632 µM) | 8 µg/mL (≈ 20.2 µM) | 1 µg/mL (≈ 2.53 µM) | 8 µg/mL (≈ 20.2 µM) | 2 µg/mL (≈ 5.06 µM) | 2 µg/mL (≈ 5.06 µM) | 8 µg/mL (≈ 20.2 µM) | 8 µg/mL (≈ 20.2 µM) | 16 µg/mL (≈ 40.5 µM) | 0.06 µg/mL (≈ 0.152 µM) | 1 µg/mL (≈ 2.53 µM) | 8 µg/mL (≈ 20.2 µM) | 2 µg/mL (≈ 5.06 µM) | 0.06 µg/mL (≈ 0.152 µM) | 1 µg/mL (≈ 2.53 µM) | 0.016 µg/mL (≈ 0.0405 µM) | 0.12 µg/mL (≈ 0.303 µM) | 0.12 µg/mL (≈ 0.303 µM) | MIC [21]: 2 µg/mL (≈ 5.06 µM); MIC [22]: 0.016 µg/mL (≈ 0.0405 µM); MIC [23]: 16 µg/mL (≈ 40.5 µM); MIC [24]: 1 µg/mL (≈ 2.53 µM); MIC [25]: 2 µg/mL (≈ 5.06 µM); MIC [26]: 0.12 µg/mL (≈ 0.303 µM); MIC [27]: 8 µg/mL (≈ 20.2 µM); MIC [28]: 16 µg/mL (≈ 40.5 µM) |
| CO[C@H]1/C=C/O[C@@]2(C)Oc3c(C)c(O)c4c(O)c(c(/C=N/N5CCN(C)CC5)c(O)c4c3C2=O)NC(=O)/C(C)=C\C=C\[C@H](C)[C@H](O)[C@@H](C)[C@@H](O)[C@@H](C)[C@H](OC(C)=O)[C@@H]1C [RIFAMPIN] | 0.5 µg/mL (≈ 0.608 µM) | 0.5 µg/mL (≈ 0.608 µM) | > 128 µg/mL | > 128 µg/mL | 0.25 µg/mL (≈ 0.304 µM) | > 128 µg/mL | 0.5 µg/mL (≈ 0.608 µM) | > 128 µg/mL | – | – | – | – | – | – | – | – | – | – | – | – | – |
